# From ChEMBL document CHEMBL4480390, “Cink4T, a quinazolinone-based dual inhibitor of Cdk4 and tubulin polymerization, identified via ligand-based virtual screening, for efficient anticancer therapy” (Eur J Med Chem, 2019)
# pEC50, pIC50: −log10 of the molar value. Activity calls are given as the source filed them. No cut-off for these calls is given here.
# Assays:
# [1] = target: T1, Cyclin-dependent kinase 4/cyclin D1 (Homo sapiens) (UniProt P11802+P24385); assay: Inhibition of recombinant human N-terminal GST-tagged CDK4 (S4 to E303 residues)/Cyclin D1 (Q4 to I295 residues) expressed in sf9 cells at 10 uM using RBCTF as substrate measured after 1 hr by ADP-glo luminescence assay relative to control
# CDK9/cyclin T1 = CDK9/cyclin T1 (Homo sapiens, UniProt P50750); assay: Inhibition of N-terminal GST-HIS6 fusion protein tagged human full length CDK9 (M1 to F372 residues)/N-terminal HIS6-fused human Cyclin-T1 (M1 to K726 residues) expressed in Sf9 cells using RBCTF as substrate measured after 1 hr by ADP-glo luminescence assay
# Cytochrome P450 1B1 = target: T2, Cytochrome P450 1B1 (Homo sapiens, UniProt Q16678); assay: Inhibition of recombinant human CYP1B1 expressed in baker's yeast-derived microsomes using 7-ethoxyresorufin as substrate by fluorescence assay
# T2 sequence (Q16678 whole entry): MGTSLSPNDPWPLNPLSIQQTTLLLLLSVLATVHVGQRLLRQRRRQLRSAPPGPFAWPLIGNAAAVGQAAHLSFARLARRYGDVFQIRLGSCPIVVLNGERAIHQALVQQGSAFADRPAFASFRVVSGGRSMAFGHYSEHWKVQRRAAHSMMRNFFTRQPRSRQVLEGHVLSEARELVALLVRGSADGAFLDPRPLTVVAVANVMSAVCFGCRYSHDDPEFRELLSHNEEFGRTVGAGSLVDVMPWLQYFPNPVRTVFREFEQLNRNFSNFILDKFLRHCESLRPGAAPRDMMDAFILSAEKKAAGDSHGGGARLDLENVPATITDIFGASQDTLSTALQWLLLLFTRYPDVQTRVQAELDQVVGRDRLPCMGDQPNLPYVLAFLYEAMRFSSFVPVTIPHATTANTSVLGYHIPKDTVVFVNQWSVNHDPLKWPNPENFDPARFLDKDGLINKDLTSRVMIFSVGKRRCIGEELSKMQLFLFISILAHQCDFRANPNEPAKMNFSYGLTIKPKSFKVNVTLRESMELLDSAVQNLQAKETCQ
# Tubulin (Sus scrofa) [2] = target: T3, Tubulin (Sus scrofa) (UniProt P02554+P02550); assay: Inhibition of porcine tubulin polymerization at 5 uM incubated for 1 min by fluorescence based assay; type: protein assay
# In short: (§1)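 Compounds added from 10x stocks in duplicate and warmed at 37°C ≤1 min. Ice-cold tubulin pre-mix then added. Fluorescent reporter read at ex 360/em 460 nm for 60 min. Paclitaxel served as enhancer control, CaCl2 as inhibitor control.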
# Tubulin (Sus scrofa) [3] = target: T3, Tubulin (Sus scrofa); assay: Inhibition of porcine tubulin polymerization incubated for 1 min by fluorescence based assay; type: protein assay; in short: as §1
# T47D [4] = assay: Cell cycle arrest in human T47D cells assessed as ratio of G1 to S phase at 1.5 uM measured after 18 hrs by propidium iodide staining based flow cytometry (reference value: 2.65); type: functional
# [5] = target: T1, Cyclin-dependent kinase 4/cyclin D1 (Homo sapiens); assay: Inhibition of CDK4/cyclin D1 in human T47D cells assessed as reduction in phosphorylation of pRb at Ser780 residues at 0.75 to 1.5 uM measured after 18 hrs by Western blot analysis; type: cell-based
# In short: (§2)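 T47D cells left untreated or treated 18 h at 0.75 or 1.5 µM. Western blots probed with phospho-specific pRb antibodies (Ser780, Ser795, Ser807/811) and a total-pRb antibody; HRP-conjugated secondary for detection.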
# [6] = target: T1, Cyclin-dependent kinase 4/cyclin D1 (Homo sapiens); assay: Inhibition of CDK4/cyclin D1 in human T47D cells assessed as reduction in phosphorylation of pRb at Ser807/11 residues at 0.75 uM measured after 18 hrs by Western blot analysis; type: cell-based; in short: as §2
# T47D [7] = assay: Cell cycle arrest in human T47D cells assessed as accumulation at G0/G1 phase at 0.75 uM treated 18 hrs post serum-starvation measured after 18 hrs in presence of fresh medium containing FBS by propidium iodide staining based flow cytometry (reference value: 60.3%); type: functional
# T47D [8] = assay: Cell cycle arrest in human T47D cells assessed as increase in accumulation at S phase at 0.75 uM treated 18 hrs post serum-starvation measured after 18 hrs in presence of fresh medium containing FBS by propidium iodide staining based flow cytometry relative to control; type: functional
# T47D [9] = assay: Cell cycle arrest in human T47D cells assessed as increase in accumulation at S phase at 1.5 uM treated 18 hrs post serum-starvation measured after 18 hrs in presence of fresh medium containing FBS by propidium iodide staining based flow cytometry relative to control; type: functional
# Calu-1 [10] = assay: Cell cycle arrest in human Calu1 cells assessed as accumulation at G0/G1 phase at 1.8 uM treated 18 hrs post serum-starvation measured after 18 hrs in presence of fresh medium containing FBS by propidium iodide staining based flow cytometry (reference value: 69.2%); type: functional
# Calu-1 [11] = assay: Cell cycle arrest in human Calu1 cells assessed as increase in accumulation at S phase at 0.9 uM treated 18 hrs post serum-starvation measured after 18 hrs in presence of fresh medium containing FBS by propidium iodide staining based flow cytometry relative to control; type: functional
# MDA-MB-468 [12] = assay: Cell cycle arrest in human MDA-MB-468 cells assessed as accumulation at sub-G1 phase at 22 uM measured after 18 hrs by propidium iodide staining based flow cytometry relative to control; type: functional
# A549 [13] = assay: Cell cycle arrest in human A549 cells assessed as ratio of G1 to S phase at 1.6 uM measured after 18 hrs by propidium iodide staining based flow cytometry (reference value: 2.7); type: functional
# A549 [14] = assay: Cell cycle arrest in human A549 cells assessed as accumulation at G0/G1 phase at 0.8 uM measured after 18 hrs by propidium iodide staining based flow cytometry (reference value: 58%); type: functional
# A549 [15] = assay: Cell cycle arrest in human A549 cells assessed as accumulation at S phase at 1.6 uM measured after 18 hrs by propidium iodide staining based flow cytometry (reference value: 21%); type: functional
# A549 [16] = assay: Cell cycle arrest in human A549 cells assessed as accumulation at G2/M phase at 0.8 uM measured after 18 hrs by propidium iodide staining based flow cytometry (reference value: 18%); type: functional
# A549 [17] = assay: Cell cycle arrest in human A549 cells assessed as accumulation at G2/M phase at 1.6 uM measured after 18 hrs by propidium iodide staining based flow cytometry (reference value: 18%); type: functional
# A549 [18] = assay: Cell cycle arrest in human A549 cells assessed as accumulation at G0/G1 phase at 0.8 uM treated 32 hrs post mimosine addition measured after 18 hrs in presence of fresh medium by propidium iodide staining based flow cytometry (reference value: 58%); type: functional
# A549 [19] = assay: Cell cycle arrest in human A549 cells assessed as accumulation at G0/G1 phase at 1.6 uM treated 32 hrs post mimosine addition measured after 18 hrs in presence of fresh medium by propidium iodide staining based flow cytometry (reference value: 58%); type: functional
# A549 [20] = assay: Cell cycle arrest in human A549 cells assessed as accumulation at S phase at 1.6 uM treated 32 hrs post mimosine addition measured after 18 hrs in presence of fresh medium by propidium iodide staining based flow cytometry (reference value: 23%); type: functional
# MDA-MB-468 [21] = assay: cells; conditions: Homo sapiens, MDA-MB-468, 72 h
# T3 sequence (P02550 whole entry, looked up): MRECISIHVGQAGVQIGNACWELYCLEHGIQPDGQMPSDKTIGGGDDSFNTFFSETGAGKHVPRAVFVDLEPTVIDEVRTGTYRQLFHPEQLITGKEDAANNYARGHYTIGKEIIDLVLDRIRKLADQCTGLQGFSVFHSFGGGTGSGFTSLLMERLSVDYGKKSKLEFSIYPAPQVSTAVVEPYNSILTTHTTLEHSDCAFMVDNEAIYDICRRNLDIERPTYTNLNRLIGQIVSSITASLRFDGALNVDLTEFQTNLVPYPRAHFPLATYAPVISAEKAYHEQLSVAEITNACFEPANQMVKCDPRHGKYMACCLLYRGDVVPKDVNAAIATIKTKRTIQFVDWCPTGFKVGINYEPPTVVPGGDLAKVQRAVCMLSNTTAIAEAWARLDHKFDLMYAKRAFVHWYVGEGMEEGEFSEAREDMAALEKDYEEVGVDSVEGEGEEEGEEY
# T3 sequence (P02554 whole entry, looked up): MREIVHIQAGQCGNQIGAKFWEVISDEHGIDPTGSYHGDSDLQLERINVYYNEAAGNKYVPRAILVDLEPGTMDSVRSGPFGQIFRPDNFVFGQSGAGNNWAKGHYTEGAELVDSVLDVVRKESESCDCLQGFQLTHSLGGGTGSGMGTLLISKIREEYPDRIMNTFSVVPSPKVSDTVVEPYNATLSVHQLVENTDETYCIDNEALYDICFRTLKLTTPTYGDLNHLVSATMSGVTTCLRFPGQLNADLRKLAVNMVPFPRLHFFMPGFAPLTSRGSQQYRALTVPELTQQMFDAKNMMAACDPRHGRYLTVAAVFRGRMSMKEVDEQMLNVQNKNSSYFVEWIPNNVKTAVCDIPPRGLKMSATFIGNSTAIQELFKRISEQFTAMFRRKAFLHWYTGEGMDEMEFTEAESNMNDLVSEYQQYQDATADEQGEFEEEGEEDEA
# CDK9/cyclin T1, sequence (O60563 whole entry, the tested form may be a part): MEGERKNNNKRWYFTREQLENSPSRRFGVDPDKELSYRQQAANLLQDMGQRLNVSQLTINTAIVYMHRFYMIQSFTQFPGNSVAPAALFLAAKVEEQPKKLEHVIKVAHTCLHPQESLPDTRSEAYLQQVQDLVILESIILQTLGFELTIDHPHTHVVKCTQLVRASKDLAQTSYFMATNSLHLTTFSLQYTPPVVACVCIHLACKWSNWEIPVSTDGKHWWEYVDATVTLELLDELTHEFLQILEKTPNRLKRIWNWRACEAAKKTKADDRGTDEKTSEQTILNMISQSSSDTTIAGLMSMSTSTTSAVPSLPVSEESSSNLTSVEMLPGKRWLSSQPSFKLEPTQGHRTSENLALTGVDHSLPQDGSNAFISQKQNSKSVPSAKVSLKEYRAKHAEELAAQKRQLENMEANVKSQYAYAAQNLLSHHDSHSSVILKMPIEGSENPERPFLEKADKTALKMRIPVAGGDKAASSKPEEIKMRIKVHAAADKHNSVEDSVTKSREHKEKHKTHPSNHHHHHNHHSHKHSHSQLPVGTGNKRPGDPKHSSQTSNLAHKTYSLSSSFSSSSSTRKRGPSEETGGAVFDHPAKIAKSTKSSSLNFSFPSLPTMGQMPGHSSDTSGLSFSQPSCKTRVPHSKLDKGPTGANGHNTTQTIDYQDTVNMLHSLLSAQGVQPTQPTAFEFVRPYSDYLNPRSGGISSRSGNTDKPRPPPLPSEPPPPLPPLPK
# CDK9/cyclin T1, sequence (P50750 whole entry, the tested form may be a part): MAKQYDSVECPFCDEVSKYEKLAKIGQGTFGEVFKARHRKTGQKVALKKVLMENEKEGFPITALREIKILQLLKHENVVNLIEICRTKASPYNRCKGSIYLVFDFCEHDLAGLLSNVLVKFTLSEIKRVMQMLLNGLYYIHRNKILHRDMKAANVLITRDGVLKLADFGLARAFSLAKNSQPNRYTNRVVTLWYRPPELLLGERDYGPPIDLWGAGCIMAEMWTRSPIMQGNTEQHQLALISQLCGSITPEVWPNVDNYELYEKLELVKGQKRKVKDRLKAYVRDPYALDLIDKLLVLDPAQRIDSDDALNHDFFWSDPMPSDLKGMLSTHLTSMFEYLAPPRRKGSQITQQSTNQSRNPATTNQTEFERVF
smiles,measurement,setting,value
O=C(COc1ccc(-c2nc3ccccc3c(=O)[nH]2)cc1)Nc1cccc(Cl)c1,inhibition,[1],95%
same,pIC50,CDK9/cyclin T1,< 4.00
same,pIC50,Cytochrome P450 1B1,< 5.30
same,inhibition,Tubulin (Sus scrofa) [2],Active
same,inhibition,Tubulin (Sus scrofa) [3],Dose-dependent effect
same,Ratio,T47D [4],12
same,inhibition,[5],Active
same,inhibition,[6],inactive
same,Activity,T47D [7],77%
same,Activity,T47D [8],2.13%
same,Activity,T47D [9],5.3%
same,Activity,Calu-1 [10],88%
same,Activity,Calu-1 [11],0.7%
same,Activity,MDA-MB-468 [12],0%
same,Ratio,A549 [13],0.75
same,Activity,A549 [14],65%
same,Activity,A549 [15],16%
same,Activity,A549 [16],28%
same,Activity,A549 [17],70%
same,Activity,A549 [18],36%
same,Activity,A549 [19],12%
same,Activity,A549 [20],18%
same,pEC50,MDA-MB-468 [21],4.96
